Assay results collected from several papers.
Each line is one published result; the experiments were not run side by side.
Target: Serine/threonine-protein kinase SBK1 (SBK1, Homo sapiens, UniProt Q52WX2)

CN(c1ccnc(CNc2nc(Nc3ccc4c(c3)CC(=O)N4)ncc2C(F)(F)F)n1)S(C)(=O)=O  remaining binding (cell-free assay, competition with immobilised ligand; 1 µM): 34%
Cc1sc(C(=O)NC2COC2)cc1-n1cc(NC(=O)Nc2c(F)cccc2Cl)cn1  remaining activity (enzyme activity, inhibitor; 10 µM): 87.5%
Cc1ccc(C(=O)Nc2ccc(CN3CCN(C)CC3)c(C(F)(F)F)c2)cc1C#Cc1cnc2cccnn12  remaining activity (enzyme activity, inhibitor; 23.5 nM): 80%
Nc1ncnc2occ(-c3ccc(NC(=O)Nc4cc(C(F)(F)F)ccc4F)cc3)c12  remaining signal (cell-free assay, inhibitor; 20 µM): 6.7%
CN1CC(Oc2cnc(C#N)cc2-c2ccn3nc(NC(=O)C4CC4)cc3c2)C1  inhibition (enzyme activity, inhibitor; 1 µM): 15%
O=C(Nc1cnn(-c2csc(C(=O)NC3COC3)c2)c1)Nc1ccccc1Cl  remaining activity (enzyme activity, inhibitor; 5 µM): 99.1%
COc1ccc2c(c1)O[C@H](c1ccc(OC)c(OC)c1)C[C@@H]2NC(=O)C1(c2ccc3c(c2)OC(F)(F)O3)CC1  remaining binding (cell-free assay, competition with immobilised ligand; 1 µM): 90%
COc1cc(Cl)c(C(=O)N[C@@H](CN[C@H]2CC[C@@H](N)CC2)Cc2ccc(C#N)cc2)cc1-c1ccc(CN[C@H](C)c2ccc(C)cc2)o1  remaining activity (enzyme activity, inhibitor; 1 µM): 98%
